Experimental data: the RNAGym collection of RNA variant scans (doi:10.1126/science.aae0568)
Variants at the floor of the assay were thinned out.

B1: tRNA (parent)
chain: GUUCCGUUGGCGUAAUGGUAACGCGUCUCCCUCCUAAGGAGAAGACUGCGGGUUCGAGUCCCGUACGGAACG

Variants of: B1
Assay: yeast fitness relative to wild type (ratio to wild type); higher = fitter; tRNA-Arg(CCU), competitive growth, 37 C, YPD
Method in brief: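 Start and end populations of a pooled competition were compared by 100-nucleotide paired-end sequencing of gene amplicons. The Saccharomyces cerevisiae strains carried tRNA-Arg(CCU) gene variants at the native genomic locus, synthesised with a 3% per-site mutation rate at 69 sites, and competed in YPD at 37°C for 24 hours in six parallel replicates. Darwinian fitness relative to wild type was based on the change in genotype frequencies. Genotypes required ≥ 100 starting reads, and estimates < 0.5 were set to 0.5.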

Variant | yeast fitness
GUUCCGAUGGCGUAAUGGUAACGCGUCUCCCUCCUAAGGAGAAGACUACGGGUUCGAGCCACAUACGGAACG | ≤ 0.5
GUUCCGAUGGCGUAAUGGUAACGCGUCUCCCUCCUAAGGAGAAGACUGCGCGUUCGAGUCCCGUACGGAACG | 0.553
GUUCCGAUGGCGUAAUGGUAACGCGUCUCCCUCCUAAGGAGAAGACUGCGAGUUCGAGUCCCGUACGGAACG | 0.652
GUUCCGAUGGCGUAAUGGUAACGCGCCUCCCUCCUAAGGGGAUGACUGAGGGUUCGAGUCCCGUACGGAACG | 0.622
GUUCCGAUGGCGUAAUGGUAACGCGUCUCCCUCCUAAGGAGAACUCUGCGGGUUCGAGUCCCGUACGGAACG | 0.503
GUUCCGAUGGCGUAAAGGUAACGCGUCUCCCUCCUAAGGAGAAGACUGCGGGUUCGAGUCCCGUACGGAACG | 0.743
GUUCCGAUGGCGUAAUGGUAACGCGUCUCCCUCCUAAGCAGAAGAGUGUGGGUUCGAGUCCUGUACGGAACG | ≤ 0.5
GUUCCGAUGGCGUAAUGGUAACGCGUCUCCCACCUAAGGAGUAGACUGCGGGUUCGAGUACCGUACGGAACG | 0.619
GUUCCGAUGGCGUAAUGGUAACGCGUCUCCCUCCUAAGGAGAAGACUGCGGGUUCGAGUCCCGUACAGAACG | 0.781
GUUCCGAUGGCGUAAUGGUAACGCGUCUCCCUCCUAAGGAGAAGACUGCGGGUUCGAGUCCCGUACCGAACG | 0.669
GUUCCGAUGGCGUAAUGGUAACGCGUCUCCCGCCAAAGGAGAAGACUGCGGGUUCGAGUCCCGUACGGAACG | ≤ 0.5
GUUCCGAGGGCGUGAUGGUAACGCGUCUCCCUCCUUAGGAGAUGACUGCGGGUUCGAGUCCCGUACGGAACG | ≤ 0.5
GUUCCGAUGGCGUAAUGGAAACGCGUAUCUCUCCUAAGGACAUGACUGAGGGUUCGAGUCCCGUACGGAACG | ≤ 0.5
GUUCCGAGGGCGUAAUGGUAACGCGUCUCGCUCCUAAGGAGAAGACUGCGGGUUCGAGUCCCGUACGGAUCG | 0.518
GUUCCGAUGGCGUAAUGGUAACGCGUCUCCCUCCUAAGGACAAGACUGCGGGUUCGAGUCCCCUUCGGAACG | ≤ 0.5
GUUCCGAUGGCGUAAUGGGAACGCGUCUCCCUCCUAAGGAGAAGACUGCGGGUUCGAAUCCCGUACGGCACG | 0.527
GUUCCGAUGGCGUAAUGGAAACGCGUCUCCCUCCUAAGGAGAAGACUGUGGGUUCCAGUCCCCUACGGAACG | ≤ 0.5
GUUCCGAGGGCGUAAUGGUAACGCGUCUCGCUCCUAAGGAGAAGACUGCGGGUUCGAGUCCCGUACGGAACG | ≤ 0.5
GUUCCGAUGGCGUAAUGGUAACGCGUCCCCCUCCUAAGGAGAAGACUGCGGGUUCGAGUCCCGUACGGAACG | 0.711

Variant | yeast fitness
GUUCCGAUGGCGUAAUGGUAACGCGUCACCCUCCUAAGGAGAAGACUGCGGGUUCGAGUCCCGUACGGAACG | 0.605
GUUCCGAUGGCGUAAUGGGAACGCGUCUCCCUCCUAAGGAGAAGACUGCGGGUUCGAGUGCCGUACGGAACG | ≤ 0.5
GUUCCGAGGGCGUAAUGGUAACGCGUCUCCCUCAUAAGGAGAAGACUGCGGGUUCGACUCCAGUACGGCACG | ≤ 0.5
GUUCCGAUGGCGUAAUGGACACGCGUCUCCCUCCUAAGGGGAAGACUGCGGGUUCGAGUCCCGUACGGUACG | 0.503
GUUCCGAUGGCGUAAUGGUAACGCGUCUCCCUCCUAAGCAGAAGACUGCGGGUUAGAGUCCCGUACGGAACG | 0.723
GUUCCGAUGGCGUAAUGGUAACGCGUCACCCUCCUAAGGAGAAGACUGCGGGUUCGAGUCUCGAACGGAACG | ≤ 0.5
GUUCCGAUGGCGUAAUGGUAACGCGUCUCCCUCCUAAGGAGAAGACUGCGGCUUCGAGUCCCGUACGGAACG | 0.55
GUUCCGAUGGCGUAAUGGUAACGCGUCUCCCUCCUAAGGAGAAGACUGCGGGUUCCAGUCCCGUAUGGAACG | ≤ 0.5
GUUCCGAUGGCGUAAUGGUAACGCGUCUCCCUCCUAAGGAGAAGACUGCGGGUUCGAGUCCCGUACGCAACG | 0.811
GUUCCGAUGGCGUAAUGGAAACGCGUCUACCUCCUAAGGAGAAGACUGCGGGUUCGAGUCCCGUACGGAACG | ≤ 0.5
GUUCCGAUGGCGUAACAGUAACGCGUCUUCAUCCUAAGGAGAAGACUGCGGGUUCGAGUCCCGUACGGAACG | ≤ 0.5
GUUCCGAGGGCGUAAUGGUAACGCGUCUCCCUCCUAAGGAGAAGACUGCGAGUUCGAGUCCCGUACGGCACG | ≤ 0.5
GUUCCGAUGGCGUAAUGGUAACGCGUCUCCCUCCUAAGGAGAAGACUGCGGGUUCGACUCCCGUACGGAACG | 0.918
GUUCCGAUGGCGUAAUGGUAACGCGUCGCACUCCUAAGGAGAAGACUGCGGAUUCGAGUCCCGUACGGUACG | 0.607
GUUCCGACGGCGUAAUGGUAACGCGUCUCCCUCCUCAGGAGAAGACUGCGCGUUCGAGUCCCGUACGGAACG | ≤ 0.5
GUUCCGAUGGCGUAAUGGAAACGCGUCUCCCUCCUAAGGAGAAGACUGCGGGUUCGAGUCCCGUACGGAACG | 0.752
GUUCCGAUGGCGUAAUGGUAACGCGUCUCCCCGCUAAGGAGAAGACUGCGGGUUCGAGUCCCGUACGGAACG | ≤ 0.5
GUUCCGAUGGCGUAACAGUAACGCGUCUUCAUCCUAAGGAGAAGACUGCGGGUUCGAGUCCCGUAGUGAACG | ≤ 0.5
GUUCCGAUGGCGUAAUGGUAACGCGUCUCCCUCCUAAGGAGAAGACUGCGCGUUCCAGUCACGUACGGAACG | ≤ 0.5
